Data: ChEMBL document CHEMBL4433211, “Discovery of the First-in-Class GSK-3β/HDAC Dual Inhibitor as Disease-Modifying Agent To Combat Alzheimer's Disease” (ACS Med Chem Lett, 2019)
In brackets after ≈: the same amount, converted by molar mass. Activity calls are given as the source filed them. The calls are words filed in the database; no cut-off is given here.

Assays:
[1] = target: T1, Glycogen synthase kinase-3 beta (Homo sapiens, UniProt P49841); assay: Inhibition of human recombinant GSK3beta using GSM as substrate incubated for 30 mins by luminescence based assay
Target sequence in this assay (P49841 whole entry): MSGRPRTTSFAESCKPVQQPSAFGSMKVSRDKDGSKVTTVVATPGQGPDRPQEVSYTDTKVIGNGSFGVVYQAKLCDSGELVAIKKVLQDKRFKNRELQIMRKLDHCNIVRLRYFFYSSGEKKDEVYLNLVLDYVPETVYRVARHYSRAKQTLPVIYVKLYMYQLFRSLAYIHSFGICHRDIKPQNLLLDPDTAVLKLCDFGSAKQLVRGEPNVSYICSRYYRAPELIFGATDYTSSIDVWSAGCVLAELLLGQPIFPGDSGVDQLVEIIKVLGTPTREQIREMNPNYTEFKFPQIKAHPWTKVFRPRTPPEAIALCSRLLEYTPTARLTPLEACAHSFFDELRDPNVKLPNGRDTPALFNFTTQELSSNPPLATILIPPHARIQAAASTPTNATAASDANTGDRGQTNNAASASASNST

Histone deacetylase 1 = Histone deacetylase 1 (Homo sapiens, UniProt Q13547); assay: Inhibition of human recombinant his tagged HDAC1 expressed in baculovirus infected […] insect cells using tertbutyloxycarbonyl (Boc)-(Ac)-Lys-7-amino-4-methylcoumarin as substrate incubated for 1 hr by fluorescence based assay
Chain of Histone deacetylase 1 (Q13547 whole entry): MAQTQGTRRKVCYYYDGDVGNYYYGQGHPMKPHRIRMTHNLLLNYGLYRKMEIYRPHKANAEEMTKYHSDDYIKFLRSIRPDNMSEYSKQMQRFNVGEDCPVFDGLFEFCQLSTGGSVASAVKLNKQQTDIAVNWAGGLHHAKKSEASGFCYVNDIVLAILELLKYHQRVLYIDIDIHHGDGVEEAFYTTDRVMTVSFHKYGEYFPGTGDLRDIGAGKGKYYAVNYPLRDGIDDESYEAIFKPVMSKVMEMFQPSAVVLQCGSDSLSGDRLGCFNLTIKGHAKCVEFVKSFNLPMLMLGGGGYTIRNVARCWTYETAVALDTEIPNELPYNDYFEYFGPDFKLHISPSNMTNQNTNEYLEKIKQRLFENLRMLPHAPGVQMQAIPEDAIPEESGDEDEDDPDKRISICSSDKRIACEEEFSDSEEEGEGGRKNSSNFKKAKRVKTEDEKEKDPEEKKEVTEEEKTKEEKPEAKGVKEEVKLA

[2] = target: T2, Protein deacetylase HDAC6 (Homo sapiens, UniProt Q9UBN7); assay: Inhibition of human recombinant his tagged HDAC6 expressed in baculovirus infected […] insect cells using batcp as substrate incubated for 1 hr by fluorescence based assay
T2 sequence (Q9UBN7 whole entry): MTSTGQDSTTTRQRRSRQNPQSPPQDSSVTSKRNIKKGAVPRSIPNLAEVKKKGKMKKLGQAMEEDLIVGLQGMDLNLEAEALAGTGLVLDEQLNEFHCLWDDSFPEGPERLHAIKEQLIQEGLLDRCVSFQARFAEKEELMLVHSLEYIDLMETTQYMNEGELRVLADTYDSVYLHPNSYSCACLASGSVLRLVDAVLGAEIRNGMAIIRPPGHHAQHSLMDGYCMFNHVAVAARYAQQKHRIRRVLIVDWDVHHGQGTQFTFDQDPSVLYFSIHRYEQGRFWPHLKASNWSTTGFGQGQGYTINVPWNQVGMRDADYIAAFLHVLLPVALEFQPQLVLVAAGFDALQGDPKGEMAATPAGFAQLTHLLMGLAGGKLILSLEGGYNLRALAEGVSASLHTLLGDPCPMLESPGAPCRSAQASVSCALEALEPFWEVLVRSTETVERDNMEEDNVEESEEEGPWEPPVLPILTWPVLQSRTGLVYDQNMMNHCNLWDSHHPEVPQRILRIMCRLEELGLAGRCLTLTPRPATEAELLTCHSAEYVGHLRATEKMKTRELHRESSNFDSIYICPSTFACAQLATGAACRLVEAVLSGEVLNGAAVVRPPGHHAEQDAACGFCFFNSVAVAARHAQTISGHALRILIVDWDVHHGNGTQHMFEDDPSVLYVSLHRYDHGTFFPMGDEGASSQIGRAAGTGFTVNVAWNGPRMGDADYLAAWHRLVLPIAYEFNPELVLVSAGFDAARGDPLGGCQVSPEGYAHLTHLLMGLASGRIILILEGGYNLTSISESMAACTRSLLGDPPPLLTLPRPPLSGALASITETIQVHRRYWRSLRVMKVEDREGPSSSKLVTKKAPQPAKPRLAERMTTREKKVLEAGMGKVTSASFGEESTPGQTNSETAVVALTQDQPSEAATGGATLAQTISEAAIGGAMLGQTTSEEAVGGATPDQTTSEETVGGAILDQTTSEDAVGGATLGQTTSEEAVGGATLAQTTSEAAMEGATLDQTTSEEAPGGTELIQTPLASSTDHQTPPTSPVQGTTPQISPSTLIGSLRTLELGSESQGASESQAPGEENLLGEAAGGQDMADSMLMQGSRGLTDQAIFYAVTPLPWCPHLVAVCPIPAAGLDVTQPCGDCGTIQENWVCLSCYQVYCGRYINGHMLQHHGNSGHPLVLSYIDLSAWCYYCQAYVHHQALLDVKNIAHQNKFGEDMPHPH

[3] = target: T3, Protein deacetylase HDAC6 (Homo sapiens) (UniProt Q9UBN7); assay: Inhibition of HDAC6 in human SH-SY5Y cells assessed as increase in acetylation of alpha-tubulin incubated for 30 hrs by Western blot analysis; type: cell-based
T3 sequence (whole entry): T2 sequence (Q9UBN7 whole entry)
Summary of the method: (§1)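 Human neuroblastoma SH-SY5Y cells treated 30 h at 0.1, 1.0 and 5.0 μM; cell lysates probed by Western blot for acetylated α-tubulin (HDAC6 cellular marker) and histone H3 acetylated at lysines 9/14 (H3K9K14ac).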

[4] = target: T4, Histone deacetylase (Homo sapiens) (UniProt Q13547+O15379+Q9UBN7+Q92769+Q9UQL6+Q8WUI4+Q9BY41+Q96DB2+P56524+Q9UKV0+Q969S8); assay: Inhibition of HDAC in human SH-SY5Y cells assessed as increase in acetylation of histone 3 at lysines 9/14 at 0.1 to 5 uM incubated for 30 hrs by Western blot analysis; type: cell-based; summary of the method: as §1
[5] = target: T1, Glycogen synthase kinase-3 beta; assay: Inhibition of GSK3beta in human SH-SY5Y cells assessed as reduction in copper-induced tau hyperphosphorylation at 10 uM preincubated for 1 hr followed by copper addition and measured after 26 hrs by ELISA; type: cell-based; conditions: in the assay text read “16 hrs” for “26 hrs”
Summary of the method: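 Differentiated SH-SY5Y cells pretreated 1 h with test agent (LiCl 10 mM reference; compounds 10 μM), then copper 400 μM for 16 h; cells scraped, phospho-tau quantified by immunoenzymatic assay at 450 nm; mean ± SEM.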
Target sequence in this assay (P49841 whole entry, looked up): as the sequence (P49841 whole entry) above

SH-SY5Y [6] = assay: Cytotoxicity against human SH-SY5Y cells up to 100 uM incubated for 24 hrs by MTS assay; type: cell-based
Summary of the method: (§2)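 SH-SY5Y cells exposed to test compound for 24 h at 37 °C; viability read by MTS assay and expressed as % of untreated control.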

SH-SY5Y [7] = assay: Neuroprotective activity against H2O2-induced cell death in human SH-SY5Y cells at 0.1 uM incubated for 24 hrs by MTS assay; type: functional, cell-based
Summary of the method: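 SH-SY5Y cells challenged 24 h with H2O2 (25 and 50 μM) in presence of compounds (0.1–10 μM), alone or as a two-compound combination; viability by MTS assay as % of control.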

SH-SY5Y [8] = assay: Cytoprotective activity against human SH-SY5Y cells assessed as restoration of H2O2-induced p53 expression level at 10 uM incubated for 24 hrs; type: functional, cell-based
Summary of the method: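 SH-SY5Y cells exposed to H2O2 (50 μM) with or without test compound (10 μM); p53 protein levels then measured.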

[9] = tested on: Cerebellar granule neurone; assay: Neuroprotective activity against 6-OHDA-induced cell death in Wistar rat primary cerebellar granule neurons at 5 uM preincubated for 6 hrs followed by 6-OHDA addition and measured after 24 hrs by MTT assay; type: functional, cell-based
Summary of the method: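 Primary differentiated cerebellar granule neurons challenged with 6-OHDA with or without test compound; viability assessed; mean ± SE of at least 3 experiments in quadruplicate, one-way ANOVA with Bonferroni post hoc test.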

SH-SY5Y [10] = assay: Induction of neurogenesis in human SH-SY5Y cells assessed as upregulation of GAP43 mRNA at 10 uM incubated for 24 hrs by RT-PCR analysis; type: functional, cell-based
Summary of the method: (§3)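 SH-SY5Y cells treated 24 h (10 μM, or 1 μM for one parent compound; retinoic acid positive control); GAP43, N-myc and MAP-2 mRNA measured by RT-PCR, expressed as fold of control.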

SH-SY5Y [11] = assay: Induction of neurogenesis in human SH-SY5Y cells assessed as upregulation of N-myc mRNA at 10 uM incubated for 24 hrs by RT-PCR analysis; type: functional, cell-based; summary of the method: as §3
SH-SY5Y [12] = assay: Induction of neurogenesis in human SH-SY5Y cells assessed as upregulation of MAP-2 mRNA at 10 uM incubated for 24 hrs by RT-PCR analysis; type: functional, cell-based; summary of the method: as §3
SH-SY5Y [13] = assay: Induction of neurogenesis in human SH-SY5Y cells assessed as stimulation of neurite outgrowth at 10 uM incubated for 72 hrs by phase contrast microscopic analysis; type: functional, cell-based
Summary of the method: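 SH-SY5Y cells treated 72 h at 10 μM, retinoic acid (10 μM) as positive control; neurite-bearing cells scored from images taken at 20× magnification.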

Microglia [14] = assay: Immunomodulatory activity in LPS treated Wistar rat primary microglial cells assessed as decrease in NOS2 expression level at 5 to 50 uM incubated for 24 hrs by western blot analysis; type: functional, cell-based
Summary of the method: (§4)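 Primary microglial cells treated 24 h with LPS in presence or absence of test compound; NOS2, MRC1 and TREM2 protein assessed by Western blot, normalized to GAPDH.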

Microglia [15] = assay: Immunomodulatory activity in LPS treated Wistar rat primary microglial cells assessed as decrease in MRC1 expression level at 5 to 50 uM incubated for 24 hrs by western blot analysis; type: functional, cell-based; summary of the method: as §4
Microglia [16] = assay: Immunomodulatory activity in LPS treated Wistar rat primary microglial cells assessed as effect on TREM2 expression level at 5 to 50 uM incubated for 24 hrs by western blot analysis; type: functional, cell-based; summary of the method: as §4
[17] = Toxicity in zebra fish embryo at 25 uM dosed at 5 hpf and measured after 44 to 48 hpf by microscopic based assay; type: organism-based, Danio rerio; conditions: zebrafish, in vivo
[18] = Toxicity in zebra fish embryo assessed as lethality at < 100 uM dosed at 5 hpf and measured after 44 to 48 hpf by microscopic based assay; type: organism-based, Danio rerio; conditions: zebrafish, in vivo
Summary of the method: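 Wild-type zebrafish embryos exposed to the compound at concentrations below 100 μM, including 25, 50 and 75 μM. Control embryos were kept in 2% DMSO vehicle. Embryos were scored for lethality, and their morphology, including tail and eye formation, was inspected by imaging.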

[19] = Toxicity in zebra fish embryo assessed as stunted tail at 50 to 75 uM uM dosed at 5 hpf and measured after 44 to 48 hpf by microscopic based assay; type: organism-based, Danio rerio; conditions: zebrafish, in vivo
[20] = Toxicity in zebra fish embryo assessed as crooked tail at 50 to 75 uM uM dosed at 5 hpf and measured after 44 to 48 hpf by microscopic based assay; type: organism-based, Danio rerio; conditions: zebrafish, in vivo
[21] = Toxicity in zebra fish embryo assessed as malformation of eye at 75 uM uM dosed at 5 hpf and measured after 44 to 48 hpf by microscopic based assay; type: organism-based, Danio rerio; conditions: zebrafish, in vivo
[22] = Toxicity in zebra fish embryo assessed as development perturbation at 75 uM dosed at 5 hpf and measured after 44 to 48 hpf by microscopic based assay; type: organism-based, Danio rerio; conditions: zebrafish, in vivo
[23] = Aqueous solubility of the compound in PBS incubated for 24 hrs under continuous stirring condition by UV spectrometric assay; type: physicochemical
[24] = target: T4, Histone deacetylase (Homo sapiens); assay: Inhibition of HDAC in human SH-SY5Y cells assessed as increase in acetylation of histone 3 at lysines 9/14 at 5 uM incubated for 30 hrs by Western blot analysis; type: cell-based; summary of the method: as §1
[25] = target: T1, Glycogen synthase kinase-3 beta; assay: Inhibition of human recombinant GSK3beta up to 50 uM using GSM as substrate incubated for 30 mins by luminescence based assay
Target sequence in this assay (P49841 whole entry, looked up): as the sequence (P49841 whole entry) above

SH-SY5Y [26] = assay: Cytotoxicity against human SH-SY5Y cells at 10 uM incubated for 24 hrs by MTS assay; type: cell-based; summary of the method: as §2
SH-SY5Y [27] = assay: Induction of neurogenesis in human SH-SY5Y cells assessed as upregulation of GAP43 mRNA at 1 uM incubated for 24 hrs by RT-PCR analysis; type: functional, cell-based; summary of the method: as §3
SH-SY5Y [28] = assay: Induction of neurogenesis in human SH-SY5Y cells assessed as upregulation of MAP-2 mRNA at 1 uM incubated for 24 hrs by RT-PCR analysis; type: functional, cell-based; summary of the method: as §3
SH-SY5Y [29] = assay: Induction of neurogenesis in human SH-SY5Y cells assessed as upregulation of N-myc mRNA at 1 uM incubated for 24 hrs by RT-PCR analysis; type: functional, cell-based; summary of the method: as §3

`O=C(CCCCCNC(=S)Nc1ccc2c(c1)C(=O)NC2=O)NO` showed an IC50 [1] of 2.69 µM, an IC50 (Histone deacetylase 1) of 12.8 µM and an IC50 [2] of 3.19 µM. For the same compound, the inhibition [3] was “Dose-dependent effect”, the inhibition [4] was “inactive” and the inhibition [5] was “Active”. For the same compound, the Activity (SH-SY5Y [6]) was “Non-Toxic”, the Activity (SH-SY5Y [7]) was “Active” and the Activity (SH-SY5Y [8]) was “Active”. The Activity [9] was “Active”, the Activity (SH-SY5Y [10]) was “Active” and the Activity (SH-SY5Y [11]) was “Active”. For the same compound, the Activity (SH-SY5Y [12]) was “Active”, the Activity (SH-SY5Y [13]) was “Active” and the Activity (Microglia [14]) was “Active”. For the same compound, the Activity (Microglia [15]) was “Active”, the Activity (Microglia [16]) was “inactive” and the Activity [17] was “Non-Toxic”. For the same compound, the Activity [18] was “Non-Toxic”, the Activity [19] was “Toxic” and the Activity [20] was “Toxic”. The Activity [21] was “Toxic”, the Activity [22] was “Toxic” and the solubility at 24 h [23] was 153 µM (≈ 53.8 µg/mL). For the same compound, the inhibition [24] was “inactive”.

With `O=C(CCCCCCC(=O)Nc1ccccc1)NO` [VORINOSTAT] the inhibition [25] was “inactive”, the inhibition [5] was “Active” and the Activity (SH-SY5Y [26]) was “Toxic”. For the same compound, the Activity (SH-SY5Y [27]) was “Active”, the Activity (SH-SY5Y [28]) was “Active” and the Activity (SH-SY5Y [29]) was “Active”. For the same compound, the Activity (Microglia [14]) was “Active”, the Activity (Microglia [15]) was “Active” and the Activity (Microglia [16]) was “inactive”.
